Results as given in PMC10363772 (RSC Advances, 2023).
Values after ≈ are worked out from the molar mass of the structure shown.

Columns and labels:
[1] = target: T1, α-amylase (Sus scrofa, UniProt P00690); experiment: α-Amylase inhibitory assay; format: biochemical; conditions: at 100 μg mL^−1
T1 sequence (P00690 16-511): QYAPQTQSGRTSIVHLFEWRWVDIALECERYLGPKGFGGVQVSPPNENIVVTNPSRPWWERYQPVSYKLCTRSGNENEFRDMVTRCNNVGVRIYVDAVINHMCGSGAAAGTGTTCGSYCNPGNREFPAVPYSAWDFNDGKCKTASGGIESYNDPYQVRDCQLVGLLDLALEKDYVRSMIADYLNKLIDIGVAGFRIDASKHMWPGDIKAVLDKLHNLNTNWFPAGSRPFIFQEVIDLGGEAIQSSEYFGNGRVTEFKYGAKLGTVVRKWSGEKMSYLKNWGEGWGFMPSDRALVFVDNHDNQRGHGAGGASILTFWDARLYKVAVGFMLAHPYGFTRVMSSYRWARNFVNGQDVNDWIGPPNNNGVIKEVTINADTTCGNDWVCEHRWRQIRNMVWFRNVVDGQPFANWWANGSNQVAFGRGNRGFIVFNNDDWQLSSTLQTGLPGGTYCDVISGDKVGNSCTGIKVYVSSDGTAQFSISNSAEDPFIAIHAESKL

[2] = target: rat intestinal α-glucosidase; experiment: α-Glucosidase inhibition assay; format: biochemical; conditions: for α-glucosidase inhibition: at 100 μg mL^−1
[3] = target: β-glucosidase; experiment: β-Glucosidase inhibition assay; format: biochemical; conditions: for β-glucosidase inhibition: at 100 μg mL^−1
[4] = Solubility studies of nano-curcumin in water; format: physicochemical; conditions: deionized water
Outline: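 Each test sample was stirred in 30 mL deionized water at room temperature for 24 h to make a saturated solution. Undissolved particles were removed by centrifugation, and the liquid was filtered through a PTFE membrane. The filtrate was diluted with an equal volume of deionized water, and dissolved curcumin was quantified by UV/Vis absorbance at 422 nm.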

[5] = DPPH free radical scavenging assay; conditions: at 75 μg mL^−1
Outline: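 Test samples were mixed with 3.0 mL of 0.1 mM DPPH in methanol, shaken vigorously, and held 30 min at room temperature in the dark. Absorbance was read at 515 nm and % scavenging calculated. BHT was the positive control and methanol the negative control.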

α-amylase inhibition [1] [%] | IC50, mean ± SD, α-Glucosidase [2] [µg/mL] | α-glucosidase inhibition [2] [%] | IC50, mean ± SD, β-Glucosidase [3] [µg/mL] | β-glucosidase inhibition [3] [%] | solubility at 24 h [4] [µg/mL] | solubility thermodynamic at 24 h ([4]; water, thermodynamic from solid) [µM] | Compound | DPPH free radical scavenging activity [5] [%]
68.74 ± 0.28 | 45.76 ± 0.13 (≈ 70.9 µM) | 66.04 ± 0.18 | 45.55 ± 0.21 (≈ 70.6 µM) | 66.05 ± 0.47 |  |  | C[C@H]1O[C@H](O[C@H]2[C@H](O)[C@@H](O)[C@@H](O[C@H]3[C@H](O)[C@@H](O)C(O)O[C@@H]3CO)O[C@@H]2CO)[C@H](O)[C@@H](O)[C@@H]1N[C@H]1C=C(CO)[C@@H](O)[C@H](O)[C@H]1O (stereo partly drawn) [Acarbose, acarbose] | 
 |  | 47.87 ± 0.31 | 51.92 ± 0.14 (≈ 141 µM) | 50.38 ± 0.11 | 0.98 (≈ 2.66 µM) | 2.68 (≈ 0.987 µg/mL) | COc1cc(/C=C/C(=O)CC(=O)/C=C/c2ccc(O)c(OC)c2)ccc1O [Curcumin, diferuloylmethane] | 45.63 ± 0.78
 |  |  |  |  |  |  | Cc1cc(C(C)(C)C)c(O)c(C(C)(C)C)c1 [BHT, Butylated hydroxytoluene] | 50.48 ± 1.11
